# Compound activity as filed in PubChem BioAssay.
# This is a sample that favours compounds with a hit; in the whole collection about 2% have one here.
# MC4R ag barr: MC4R agonists recruiting beta-arrestin, primary screen, cell-based, luminescence, agonist arm of biased-ligand search; U2OS MC4R beta-arrestin complementation; percent of melanotan II response, DMSO zero; activation, % at 8.9 µM; 360,000 compounds, 0.98% hits;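 active = activation above a per-plate cutoff, the mean activation of sample wells on that plate plus 3 SD, cut at about 8% in these data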
# MC4R antag cAMP: MC4R antagonists of cAMP signaling, primary screen, cell-based, TR-FRET, antagonist arm of biased-ligand search; Melanocortin receptor 4 (Homo sapiens), P32245; MC4R-expressing cells, MTII-stimulated cAMP, LANCE TR-FRET; inhibition, % at 6.5 µM; 360,000 compounds, 0.48% hits; AID 540295, 2011;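 active = inhibition above its plate's cutoff, the mean of tested wells on that plate plus 3 SD, cut at about 29% in these data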;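 also: 0% = Melanotan II alone and 100% = Melanotan II plus saturating MCL0020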
#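 Assay system: human MC4R-expressing U2OS cells; reagent: Melanotan II stimulation of cells; dosing: 6.5 µM single dose; timing: compound 30 min, challenge 1 h, detection 1 h; signal: TR-FRET cAMP assay; replicates: one well per compound, no replicates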
# XBP1 UPR activ: activators of adaptive XBP1 UPR arm, primary screen, cell-based, CHO-XBP1 luciferase reporter, luminescence, uHTS | IRE1-XBP1 UPR activation; percent of tunicamycin response, DMSO as zero | activation, % at 20 µM | 330,000 compounds, 0.33% hits | AID 463104, 2010;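 active = versus positive control, 20 µM dose yields 30% or more activation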;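 also: 100% = tunicamycin at 10 µg/mL and 0% = DMSO only wells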
#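 incubation = overnight seeding at 37 °C, 6 h compound treatment at 37 °C | assay system = CHO-XBP1 cells stably carrying IRE1-XBP1-driven luciferase reporter | input = 1000 cells per well | detection = luciferase luminescence | dosing = single point, 20 µM final compound, 1% DMSO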
# CHOP UPR activ: activators of apoptotic CHOP UPR arm, primary screen, cell-based, CHO-CHOP luciferase reporter, luminescence, uHTS | UPR activation; percent of tunicamycin response over DMSO baseline | AID 449763, 2010 | activation, % at 10 µM | 330,000 compounds, 0.34% hits;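 active = at 10 µM dose, activation of 40% or more, normalized to positive control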;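 also: 100% = tunicamycin at 10 µg/mL and 0% = DMSO alone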
#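 assay system = CHO CHOP reporter cells | amount = 500 CHO-CHOP cells per well | buffer or medium = F12 with 10% FBS | incubation = 16-18 h cell attachment, then 6 h compound exposure, 37 °C | detection = luminescence read with Steady-Glo | read-out = percent activation relative to tunicamycin control | controls = tunicamycin high control, DMSO low control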
# A1 inh: caspase 3/7 activation in MEF A1-2A-BIM cells, primary screen, A1 inhibitor project, cell-based, luminescence, HTS. caspase activation, % (test concentration not listed). 330,000 compounds, 0.066% hits. Caspase-Glo 3/7 luminescence, 3 h; percent of clofoctol response, vehicle zero;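 active = over half of replicate activation scores above 10%, or exactly half above 10 with the replicate mean above 10; inconclusive = replicate mean below 10 yet half the replicates above 10; inactive = over half of replicates below 10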
# MC4R barr conf: MC4R beta-arrestin agonists, retest, confirmation, cell-based, luminescence, U2OS. shares compounds with MC4R ag barr. U2OS MC4R beta-arrestin recruitment; scaled DMSO 0%, Melanotan II 100%. activation, % at 8.9 µM. 2,400 compounds, 31% hits;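 active = mean activation across replicates above the hit cutoff set in the earlier primary screen, cut at about 8% in these data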
# MOR-DOR barr ag: agonists of MOR-DOR heterodimerization, counter-screen for MC4R biased agonist project, cell-based, luminescence; 2,400 compounds, 5.8% hits; shares compounds with MC4R ag barr; activation, % at 9.2 µM; AID 602194, 2012; U2OS PathHunter beta-arrestin, beta-gal luminescence; percent of deltorphin B response, DMSO zero;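 active = mean activation across replicates exceeds the hit threshold derived in the earlier primary screen, cut at about 18% in these data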;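 also: 100% = deltorphin B at 0.9 µM final and 0% = DMSO alone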
# Target sequence (P35372 whole entry, looked up): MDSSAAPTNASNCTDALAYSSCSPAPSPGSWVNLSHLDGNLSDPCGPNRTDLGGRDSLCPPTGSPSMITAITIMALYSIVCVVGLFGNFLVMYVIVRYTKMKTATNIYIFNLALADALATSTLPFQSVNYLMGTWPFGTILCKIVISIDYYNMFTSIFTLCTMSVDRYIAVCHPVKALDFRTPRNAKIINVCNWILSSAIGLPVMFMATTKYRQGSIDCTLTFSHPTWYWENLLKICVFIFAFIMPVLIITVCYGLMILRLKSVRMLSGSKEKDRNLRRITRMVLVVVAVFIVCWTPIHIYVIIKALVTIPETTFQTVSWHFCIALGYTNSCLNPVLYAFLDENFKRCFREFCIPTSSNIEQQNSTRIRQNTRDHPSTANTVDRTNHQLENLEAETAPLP
# Target sequence (P41143 whole entry, looked up): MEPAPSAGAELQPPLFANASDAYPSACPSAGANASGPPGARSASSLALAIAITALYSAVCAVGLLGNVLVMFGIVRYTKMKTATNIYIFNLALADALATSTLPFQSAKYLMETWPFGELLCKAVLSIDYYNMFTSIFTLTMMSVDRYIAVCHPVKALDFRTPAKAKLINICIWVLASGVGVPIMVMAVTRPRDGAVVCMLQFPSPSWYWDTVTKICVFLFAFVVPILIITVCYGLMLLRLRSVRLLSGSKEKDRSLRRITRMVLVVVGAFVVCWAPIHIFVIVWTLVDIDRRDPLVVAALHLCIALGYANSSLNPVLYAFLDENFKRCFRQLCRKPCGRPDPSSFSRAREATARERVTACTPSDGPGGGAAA
# Active calls of the source: *; u = inconclusive; x = not tested or not shown.
SMILES,MC4R ag barr,MC4R antag cAMP,XBP1 UPR activ,CHOP UPR activ,A1 inh,MC4R barr conf,MOR-DOR barr ag
CCC(=O)NC(=S)Nc1ccc(NC(=O)COc2ccc(Cl)c(C)c2)cc1,19*,12,-2,-1,0,3,5
O=C(Nc1ccc2c(c1)OCO2)c1cc2n(n1)C(C(F)(F)F)CC(c1ccccc1)N2 (centres undefined),15*,-2,2,0,0,3,6
CCN(CC)S(=O)(=O)c1ccc(C)c(NC(=O)COc2ccc(Cl)cc2Br)c1,9.7*,-17,3,6,0,29*,40*
CCn1c(SCC(=O)Nc2ccccc2OC)nc2ccccc2c1=O,-1,-22,-2,0,0,x,x
Cc1ccc(OCC(=O)NN2C(=O)c3ccccc3C2=O)cc1,-1,-1,-4,8,0,x,x
O=C(Nc1nccs1)c1sc2ccccc2c1Cl,1,-4,-7,0,-4,x,x
COc1ccc(/C=N/n2c(C)nc3ccccc3c2=O)cc1,1,4,1,4,0,x,x
O=C(Nc1cc(-c2nc3ccccc3s2)ccc1Cl)c1ccc2c(c1)OCO2,24*,6,-1,1,-1,21*,2
O=c1[nH]c(/C=C/c2cccc3ccccc23)nc2ccccc12,16*,1,0,3,-2,2,2
Cc1cccc(N2C(=O)C(O)=C(C(=O)c3cccs3)C2c2ccc(Cl)cc2)n1 (centres undefined),-1,6,1,2,1,x,x
Cc1ccc(S(=O)(=O)N(C)C[C@@H]2OCc3cnnn3CCCC(=O)N([C@@H](C)CO)C[C@H]2C)cc1,2,-4,x,x,x,x,x
CCN(CC)S(=O)(=O)c1ccc(Cl)c(NC(=O)COc2ccc3c(C)cc(=O)oc3c2)c1,-1,-2,0,4,1,x,x
Cc1sc2ncnc(SCC(=O)c3cccs3)c2c1C,43*,-1,0,5,-7,4,6
O=C1/C(=C/c2ccccc2F)SC(=S)N1CC(=O)N1CCCCC1c1cccnc1 (centres undefined),0,11,-8,0,0,x,x
CCCCC(=O)N(C)c1c(C)nc2ccc(C(=O)Nc3cccc(NS(C)(=O)=O)c3)cn12,-1,0,x,x,x,x,x
C[C@H]1CN([C@@H](C)CO)C(=O)c2cc(Br)cnc2O[C@H]1CN(C)S(=O)(=O)c1ccccc1F,0,-4,x,x,x,x,x
Cc1ccc(-c2csc(NC(=O)c3cccc([N+](=O)[O-])c3)n2)cc1,18*,2,-1,2,1,13*,5
Cc1nn(C)c(C(=O)Nc2ccc(Br)cc2F)c1Br,13*,7,2,2,-1,0,4
Cc1ccc(OCc2nn3c(-c4ccco4)nnc3s2)cc1,-1,6,-1,1,0,x,x
O=C(Nc1ccccc1F)c1oc2ccccc2c1NC(=O)C1CC1,9.6*,2,-2,5,-2,4,5
O=C(NNC(=O)c1cc(-c2ccncc2)nc2ccccc12)Nc1ccc(F)cc1,-2,10,-2,0,0,x,x
CCc1cc(=O)oc2cc3oc(C)c(C)c3cc12,-2,-6,8,1,2,x,x
COCCNC(=O)C1(C)CCCN(C(=O)c2cc(F)cc(F)c2)C1 (centres undefined),-2,4,x,x,x,x,x
CCC1(CC)Cc2ccccc2-c2[nH]c(=S)[nH]c(=O)c21,3,20,0,0,0,x,x
CCOc1nc(Nc2cc(Cl)ccc2OC)nc(OCC)n1,0,-2,-3,-1,0,x,x
SMILES,MC4R ag barr,MC4R antag cAMP,XBP1 UPR activ,CHOP UPR activ,A1 inh,MC4R barr conf,MOR-DOR barr ag
Cc1cc(C(C)(C)C)cc(C)c1Cn1c2[n+](c3ccc(C(F)(F)F)cc31)CCCCC2,17*,2,0,1,0,15*,7
Cc1ccc(/C=C2/SC(=S)N(CCCC(=O)Nc3ccc(O)cc3)C2=O)cc1,17*,0,-3,-4,x,7,8
CN1C(=O)/C(=C/c2ccccc2OCc2cccc(F)c2)NC1=S,30*,-8,3,-2,0,5,3
CC(C)NC(=O)c1cc(C2CCCCN2S(=O)(=O)c2cccc3cccnc23)on1 (centres undefined),-1,3,x,x,x,x,x
CNc1ncnc2c1ncn2[C@H]1CN(Cc2ccc(F)cc2)C[C@@H](CO)O1,1,2,x,x,x,x,x
COC(=O)C1=C(C(=O)OC)[C@@H]2Nc3ccccc3[C@@]23C[C@@H](C(=O)OC)N=C3N1,-2,2,-1,1,0,x,x
CCCS(=O)(=O)NC(=O)C1(C)CCCN(C(=O)c2ccc3ccccc3n2)C1 (centres undefined),-3,0,x,x,x,x,x
COCCCNC(=O)c1c(N)n(/N=C/c2cccnc2)c2nc3ccccc3nc12,10*,3,4,5,0,5,5
CCc1nc2c(OCCOc3ccc(F)cc3)cccn2c1N(C=O)Cc1ccccc1,0,2,x,x,x,x,x
CCCCOc1ccc(C(=O)N/C(=C\c2cccc([N+](=O)[O-])c2)C(=O)OCc2ccco2)cc1,20*,10,2,2,-1,-1,2
Cc1ccc(/C=C2\SC(=S)N(CCC(=O)NNS(=O)(=O)c3ccccc3)C2=O)cc1,47*,14,3,5,0,1,6
CS(=O)(=O)c1ccccc1C(=O)Nc1cc(Cl)ccc1-n1cncn1,-2,4,0,-1,-1,x,x
CCCCC(=O)N(C)c1c(CC)nc2c(OCC(=O)N(C)C)cccn12,5,-4,x,x,x,x,x
NC(COCc1ccccc1)c1csc(Nc2ccc(C(=O)NCCO)cc2)n1 (centres undefined),1,4,x,x,x,x,x
COC(=O)c1ccc(NC(=O)c2ccc3c(c2)OCO3)cc1,-1,-2,2,4,-12,x,x
Cc1cccc(OCC(=O)Nc2cccc(-c3nnc(-c4ccccc4)o3)c2)c1C,30*,7,-1,3,1,15*,12
COc1cc2c(cc1NC(=S)NC(=O)/C=C/c1ccc(OC)c(OC)c1)oc1ccccc12,2,-7,x,x,x,x,x
